# The source made the active and inactive calls. The calls are words filed in the database; no cut-off is given here.
# What was measured:
# [1] = target: Mitogen-activated protein kinase; ERK1/ERK2 (Homo sapiens) (UniProt P27361+P28482); assay: Activation of ERK1/2 phosphorylation in human HeLa cells assessed as increase in ratio of phosphorylated ERK1/2 to total ERK1/2 level at 5 uM by ELISA; type: cell-based
# How it was run: (§1)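 Cell-based ELISA: HeLa or MCF-7 cells (20×10^3/well) grown overnight at 37 °C, 5% CO2, treated with 5 μM, then fixed and blocked. Probed with rabbit anti-total and anti-phospho P38, JNK or ERK1/2 (1:100), then HRP anti-rabbit IgG. Result is the phospho/total ratio; inhibitor arms use […], […] or SP600125. n=3.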
# HeLa [2] = assay: Induction of nitric oxide production in human HeLa cells at 1 uM measured over 8 hrs by Griess reaction based assay relative to control; type: functional
# How it was run: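 Cells were plated at 2×10⁶ cells/well in 24-well plates for 12 h, then treated at 1, 5 and 10 µM for 8 h at 37 °C. Culture supernatant was mixed with Griess reagent (0.002% N-1-naphthylethylenediamine, 0.5% sulfanilic acid, 14% glacial acetic acid). Nitric oxide was quantified by absorbance at 550 nm.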
# Homo sapiens [3] = species: Homo sapiens; assay: (§2) Cytotoxicity against human SW680 cells assessed as reduction in cell viability after 4 hrs by MTT assay; type: functional, cell-based
# [4] = as §2; type: functional, cell-based
# MCF7 [5] = assay: Induction of nitric oxide production in human MCF7 cells at 1 uM measured over 8 hrs by Griess reaction based assay relative to control; type: functional
# How it was run: (§3)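 Cells seeded at 2×10^6 cells/well for 12 h, then exposed to 1, 5 and 10 μM compound for 8 h at 37 °C. Culture supernatant mixed with Griess reagent (0.002% N-1-naphthyl-ethylenediamine dihydrochloride, 0.5% sulfanilic acid, 14% glacial acetic acid). Nitrite read by absorbance at 550 nm and compared with vehicle group.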
# Homo sapiens [6] = species: Homo sapiens; assay: Inhibition of PKA phosphorylation (unknown origin) at 50 uM after 5 to 60 mins by bioluminescence assay relative to control
# How it was run: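 Kinase activity measured with compound at 1, 5, 10 and 50 μM, using a Kinase Reaction Rate Kit. Phosphorylation was followed by bioluminescent monitoring of ATP consumption, with light read at 5 min and 1 h. Staurosporine served as positive control. Data given as % kinase inhibition (% of control activity), from two separate experiments.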
# MCF7 [7] = assay: Induction of apoptosis in human MCF7 cells assessed as effect on Mcl-1 long level at 1 to 3 uM after 24 hrs by Western blot analysis; type: functional, cell-based
# How it was run: (§4)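 Cells were treated at 1, 3 and 5 µM for 24 h at 37 °C. Lysis was in ice-cold Triton X-100 buffer with protease and phosphatase inhibitors; nuclear proteins were extracted separately. Protein was quantified by BCA. Lysates were separated by electrophoresis, transferred to nitrocellulose and blocked in non-fat milk for 1 h. Primary antibody was applied overnight at 4 °C and secondary for 1 h at 28 °C. Detection was by enhanced chemiluminescence.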
# HeLa [8] = assay: Induction of apoptosis in human HeLa cells assessed as necrotic cells at 1 uM after 12 hrs by annexin-V FITC/propidium iodide staining based flow cytometric analysis relative to control; type: functional
# How it was run: (§5)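 Cells were grown in DMEM with 10% heat-inactivated FBS at 37 °C and 5% CO₂, then plated at 500,000 cells/well in 24-well plates. They were treated from a DMSO stock (DMSO ≤0.1%) for 8, 12 or 16 h. After a PBS wash, cells were resuspended in binding buffer (10 mM HEPES pH 7.4, 2.5 mM CaCl₂, 140 mM NaCl, 0.1% BSA), stained 40 min with FITC-annexin V, then with PI, and run on the flow cytometer immediately. Values are the mean of three independent experiments.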
# MCF7 [9] = assay: Induction of apoptosis in human MCF7 cells assessed as change in Bcl-2 level at 1 to 3 uM after 24 hrs by Western blot analysis; type: functional, cell-based; how it was run: as §4
# HeLa [10] = assay: Induction of apoptosis in human HeLa cells assessed as up-regulation of total p53 level at 5 uM after 12 hrs by sandwich ELISA; type: functional, cell-based
# How it was run: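 Cells were treated at 5 µM for 12, 24 and 48 h. Lysis was in ice-cold lysis buffer with 1 mM PMSF (5 min on ice), followed by three freeze-thaw cycles and a 10 min spin at 4 °C. Acetylated and total p53 were measured in the supernatant by kit sandwich ELISA, read at 450 nm. The control index is sample absorbance divided by that of untreated cells at the same time. Values are mean ± SD of triplicate experiments.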
# MCF7 [11] = assay: Induction of apoptosis in human MCF7 cells assessed as necrotic cells at 1 uM after 12 hrs by annexin-V FITC/propidium iodide staining based flow cytometric analysis relative to control; type: functional; how it was run: as §5
# HeLa [12] = assay: Induction of apoptosis in human HeLa cells assessed as viable cells at 1 uM after 16 hrs by annexin-V FITC/propidium iodide staining based flow cytometric analysis relative to control; type: functional; conditions: read-out: Activity; how it was run: as §5
# HeLa [13] = assay: Induction of apoptosis in human HeLa cells assessed as early apoptotic cells at 1 uM after 12 hrs by annexin-V FITC/propidium iodide staining based flow cytometric analysis relative to control; type: functional; how it was run: as §5
# HeLa [14] = assay: Induction of apoptosis in human HeLa cells assessed as late apoptotic cells at 1 uM after 16 hrs by annexin-V FITC/propidium iodide staining based flow cytometric analysis relative to control; type: functional; how it was run: as §5
# MCF7 [15] = assay: Induction of caspase-dependent apoptosis in human MCF7 cells assessed as activation of caspase-8 at 1 to 3 uM after 24 hrs by Western blot analysis; type: functional, cell-based; how it was run: as §4
# [16] = target: c-Jun N-terminal kinase, JNK (Homo sapiens) (UniProt P45983+P53779+P45984); assay: Activation of JNK phosphorylation in human HeLa cells assessed as increase in ratio of phosphorylated JNK to total JNK level at 5 uM in presence of JNK inhibitor SP600125 by ELISA; type: cell-based; how it was run: as §1
# MCF7 [17] = assay: Induction of apoptosis in human MCF7 cells assessed as necrotic cells at 1 uM after 8 hrs by annexin-V FITC/propidium iodide staining based flow cytometric analysis relative to control; type: functional; how it was run: as §5
# MCF7 [18] = assay: Induction of apoptosis in human MCF7 cells assessed as early apoptotic cells at 1 uM after 12 hrs by annexin-V FITC/propidium iodide staining based flow cytometric analysis relative to control; type: functional; how it was run: as §5
# [19] = Cytotoxicity against HEK293 cells assessed as cell viability at 200 uM after 4 hrs by MTT assay relative to control; type: cell-based; conditions: human, read-out: Activity
# How it was run: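 MTT: 10,000–20,000 cells/well attached for 16 h, then washed twice with serum-free RPMI. Treated with 1–200 µM for 4 h, 3 parallel runs per concentration. MTT added for 2 h; medium partly removed and isopropanol added. A590 read. Viability = (A treated − A doxorubicin)/(A medium − A doxorubicin)×100. Mean of three experiments, triplicate wells each.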
# MCF7 [20] = assay: Induction of nitric oxide production in human MCF7 cells measured over 8 hrs by Griess reaction based assay; type: functional, cell-based; how it was run: as §3
# MCF7 [21] = assay: Induction of caspase-dependent apoptosis in human MCF7 cells assessed as activation of caspase-6 at 1 to 3 uM after 24 hrs by Western blot analysis; type: functional, cell-based; how it was run: as §4
# MCF7 [22] = assay: Induction of ERK/MAPK signal transduction pathway in human MCF7 cells assessed as increase in c-jun level; type: cell-based
# Sequence of Mitogen-activated protein kinase; ERK1/ERK2 (Homo sapiens) (P27361 whole entry, looked up): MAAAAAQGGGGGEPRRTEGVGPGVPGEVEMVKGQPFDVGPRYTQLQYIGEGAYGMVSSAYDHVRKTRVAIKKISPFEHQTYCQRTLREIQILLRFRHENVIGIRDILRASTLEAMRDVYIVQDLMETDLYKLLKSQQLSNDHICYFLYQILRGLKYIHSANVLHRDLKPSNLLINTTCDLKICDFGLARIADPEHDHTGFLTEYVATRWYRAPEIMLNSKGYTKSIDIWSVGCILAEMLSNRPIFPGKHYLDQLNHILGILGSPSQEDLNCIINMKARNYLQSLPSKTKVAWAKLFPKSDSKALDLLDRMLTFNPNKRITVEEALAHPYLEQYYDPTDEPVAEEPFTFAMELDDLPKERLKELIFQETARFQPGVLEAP
# Sequence of Mitogen-activated protein kinase; ERK1/ERK2 (Homo sapiens) (P28482 whole entry, looked up): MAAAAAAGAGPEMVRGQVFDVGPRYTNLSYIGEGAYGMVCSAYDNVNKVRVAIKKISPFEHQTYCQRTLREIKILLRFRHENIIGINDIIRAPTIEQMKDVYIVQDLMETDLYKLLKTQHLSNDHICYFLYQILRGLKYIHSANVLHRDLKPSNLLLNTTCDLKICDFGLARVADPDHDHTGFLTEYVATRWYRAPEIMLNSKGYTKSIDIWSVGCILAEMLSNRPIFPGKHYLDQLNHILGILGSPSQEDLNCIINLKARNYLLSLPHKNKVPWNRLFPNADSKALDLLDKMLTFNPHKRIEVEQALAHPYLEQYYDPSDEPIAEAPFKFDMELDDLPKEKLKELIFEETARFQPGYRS
smiles,measurement,setting,value
Cn1cc(/C=N\NC(=O)c2cn(C)c3ccc(Br)cc23)c2ccccc21,Activity,[1],Active
same,Activity,HeLa [2],29.8%
same,Activity,Homo sapiens [3],Dose-dependent effect
same,IC50,[4],2770 nM
same,Activity,MCF7 [5],32.1%
same,inhibition,Homo sapiens [6],45%
same,Activity,MCF7 [7],inactive
same,Activity,HeLa [8],0.3%
same,Activity,MCF7 [9],inactive
same,Activity,HeLa [10],Active
same,Activity,MCF7 [11],2.61%
same,viability at 1 µM,HeLa [12],14.3%
same,Activity,HeLa [13],33.51%
same,Activity,HeLa [14],71.74%
same,Activity,MCF7 [15],inactive
same,Activity,[16],inactive
same,Activity,MCF7 [17],0.33%
same,Activity,MCF7 [18],21.18%
same,"viability at 4 h, 200 µM",[19],95%
same,Activity,MCF7 [20],Dose-dependent effect
same,Activity,MCF7 [21],inactive
same,Activity,MCF7 [22],Active

# From ChEMBL document CHEMBL4316598, “Synthesis, antiproliferative and apoptosis induction potential activities of novel bis(indolyl)hydrazide-hydrazone derivatives” (Bioorg Med Chem, 2019)
